Laboratory results from publication PMC7655718 (The Journal of antibiotics, 2020).
≈ marks a conversion by molar mass, not a printed value. Like-named read-outs stand apart in the source and are kept apart here.

Key:
[1] = system: tested Gram-positive bacterial strains; experiment: MIC, text summary over tested Gram-positive strains; assay type: cell-based; conditions: read-out: MIC value as low as
[2] = system: S. aureus ATCC 33591 (Sa91); experiment: MIC, microdilution with resazurin; assay type: cell-based; conditions: Staphylococcus aureus, ATCC33591, read-out: MIC Sa91
Summary of the method: (§1)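 Compounds dissolved in DMSO at 2 mg/mL. Overnight blood-agar colonies were suspended in PBS to 0.5 McFarland, then diluted in Mueller Hinton broth to about 1x10^6 cfu/mL with resazurin (1:1000 of 0.1% w/v stock). Twofold DMSO dilutions were added 1:40, giving 50 to 0.4 μg/mL at 2.5% DMSO. Incubation was 35 °C for 16-20 h. Blue/non-turbid wells counted as inhibited, pink/turbid as grown.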

[3] = system: tested A. baumannii strains; experiment: MIC, text summary over A. baumannii strains; assay type: cell-based, Acinetobacter baumannii; conditions: Acinetobacter baumannii, read-out: MIC value as low as
Summary of the method: as §1

[4] = system: S. epidermidis 700296 (Se); experiment: MIC, microdilution with resazurin; assay type: cell-based; conditions: Staphylococcus epidermidis, read-out: MIC Se
Summary of the method: as §1

[5] = system: S. aureus ATCC 25923 (Sa23); experiment: MIC, microdilution with resazurin; assay type: cell-based; conditions: Staphylococcus aureus, ATCC25923, read-out: MIC Sa23
Summary of the method: as §1

[6] = system: A. baumannii ATCC 19606 (type strain, Ab06); experiment: MIC and MBC; assay type: cell-based, Acinetobacter baumannii; conditions: Acinetobacter baumannii
Summary of the method: as §1

[7] = system: S. aureus BAA-2312 (Sa12); experiment: MIC, microdilution with resazurin; assay type: cell-based; conditions: Staphylococcus aureus, BAA2312, read-out: MIC Sa12
Summary of the method: as §1

[8] = system: S. aureus ATCC 700699 (Sa99); experiment: MIC, microdilution with resazurin; assay type: cell-based; conditions: Staphylococcus aureus, ATCC700699, read-out: MIC Sa99
Summary of the method: as §1

[9] = system: S. aureus ATCC 33592 (Sa92); experiment: MIC, microdilution with resazurin; assay type: cell-based; conditions: Staphylococcus aureus, ATCC33592, read-out: MIC Sa92
Summary of the method: as §1

[10] = system: A. baumannii ATCC 747 (Ab47); experiment: MIC, microdilution with resazurin; assay type: cell-based, Acinetobacter baumannii; conditions: Acinetobacter baumannii, ATCC747, read-out: MIC Ab47
Summary of the method: as §1

[11] = system: B. subtilis ATCC 6623 (Bs); experiment: MIC, microdilution with resazurin; assay type: cell-based, Bacillus subtilis; conditions: for MIC: Bacillus subtilis, ATCC6623, read-out: MIC Bs
[12] = system: S. aureus ATCC 25923 biofilm formation; experiment: Biofilm inhibition assay; assay type: cell-based, Staphylococcus aureus
Summary of the method: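 Blood-agar culture was suspended in PBS (0.5 McFarland), then diluted 1:100 in yeast extract casamino acid broth (about 1x10^6 cfu/mL). Compound at 2xMIC, MIC and 0.5xMIC was added before biofilm formation, in triplicate, with broth-only and bacteria+DMSO controls. Incubation was 35 °C for 24 h. Wells were PBS-washed, dried, stained with 0.1% crystal violet, solubilised in 33% acetic acid and read at 620 nm. % inhibition = [1−(ODcompound−ODbroth)/(ODdmso−ODbroth)]×100, from mean and SD.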

[13] = system: human embryonic kidney cell line (HEK293); experiment: Toxicity against HEK293 cell line; assay type: cell-based
[14] = system: S. aureus ATCC 25923 preformed biofilm; experiment: Biofilm destruction assay; assay type: cell-based, Staphylococcus aureus; conditions: 2xMIC, MIC and 0.5xMIC tested, 24 hours
Summary of the method: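 Biofilm was first grown in 96-well plates for 24 h at 35 °C and washed with PBS to remove unadhered cells. Fresh yeast extract casamino acid broth was added with compound at 2xMIC, MIC or 0.5xMIC, or DMSO, in triplicate, plus broth-only wells. Incubation was 35 °C for 24 h. Crystal violet was stained, solubilised and read at 620 nm. % destruction = [1−(ODcompound−ODbroth)/(ODdmso−ODbroth)]×100, from triplicate means.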

[15] = system: S. aureus ATCC 33599 (MRSA); experiment: MIC and MBC; assay type: cell-based, Staphylococcus aureus; conditions: Staphylococcus aureus, ATCC33599|MRSA
Summary of the method: as §1

[16] = system: S. aureus ATCC 33599 (MRSA); experiment: Time kill assay; assay type: cell-based, Staphylococcus aureus; conditions: 4xMIC
Summary of the method: (§2)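 Growth curves by optical density set the log phase. Log-phase bacteria (about 2 h shaking in Mueller Hinton broth II) were diluted in warm broth to about 3x10^6 cfu/mL. They were exposed to compound at 4xMIC (other multiples where indicated), in triplicate, at 35 °C. Colistin (A. baumannii) or vancomycin (S. aureus) and DMSO were included. Samples at 0, 2, 4, 6, 8, 10, 12 and 24 h were counted by drop plate on blood agar (18-24 h, 35 °C). Log cfu/mL was plotted against time.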

A. baumannii ATCC 19606 = experiment: Time kill assay; assay type: cell-based, Acinetobacter baumannii; conditions: 4xMIC
Summary of the method: as §2

[17] = 2xMIC, MIC and 0.5xMIC concentrations, 24 hours

Compound	MIC [1]	MIC [2]	MIC [4]	MIC [5]	MIC ([6]; ATCC19606, read-out: MIC Ab06)	MIC [7]	MIC [8]	MIC [9]	MIC [10]	MIC [11]	toxicity for HEK293 [13]	destruction of preformed biofilm [14]	MBC [15]	MIC [15]	also measured
O=C(O)c1ccc(-n2cc(/C=N/Nc3cccc(F)c3)c(-c3ccc4ccccc4c3)n2)cc1 [Compound 15]	≥ 1.56 µg/mL	12.5 µg/mL (≈ 27.7 µM)	6.25 µg/mL (≈ 13.9 µM)	6.25 µg/mL (≈ 13.9 µM)	6.25 µg/mL (≈ 13.9 µM)	12.5 µg/mL (≈ 27.7 µM)	1.56 µg/mL (≈ 3.46 µM)	3.12 µg/mL (≈ 6.94 µM)	12.5 µg/mL (≈ 27.7 µM)	12.5 µg/mL (≈ 27.7 µM)	–	–	–	–	MIC [3]: ≥ 6.25 µg/mL; MBC ([6]; ATCC19606): 12.5 µg/mL (≈ 27.7 µM); MIC ([6]; ATCC19606): 6.25 µg/mL (≈ 13.9 µM)
O=C(O)c1ccc(-n2cc(/C=N/N(Cc3ccccc3)Cc3ccccc3)c(-c3ccc4ccccc4c3)n2)cc1 [Compound 10]	≥ 1.56 µg/mL	1.56 µg/mL (≈ 2.91 µM)	3.12 µg/mL (≈ 5.82 µM)	3.12 µg/mL (≈ 5.82 µM)	> 50 µg/mL	3.12 µg/mL (≈ 5.82 µM)	1.56 µg/mL (≈ 2.91 µM)	1.56 µg/mL (≈ 2.91 µM)	> 50 µg/mL	> 50 µg/mL	did not show any significant toxicity	excellent ability to eliminate the preformed biofilms	–	–	inhibition of biofilm formation [12, 17]: very effective; MIC Bs ([11]; B. subtilis ATCC 6623): no activity; IC50 ([13]; Homo sapiens, HEK293, read-out: IC50 for HEK293 cell line): ~50 µg/mL (≈ 93.2 µM)
CN[C@H](CC(C)C)C(=O)N[C@H]1C(=O)N[C@@H](CC(N)=O)C(=O)N[C@H]2C(=O)N[C@H]3C(=O)N[C@H](C(=O)N[C@H](C(=O)O)c4cc(O)cc(O)c4-c4cc3ccc4O)[C@H](O)c3ccc(c(Cl)c3)Oc3cc2cc(c3O[C@@H]2O[C@H](CO)[C@@H](O)[C@H](O)[C@H]2O[C@H]2C[C@](C)(N)[C@H](O)[C@H](C)O2)Oc2ccc(cc2Cl)[C@H]1O [VC, vancomycin, reference compound]	–	3.12 µg/mL (≈ 2.16 µM)	3.12 µg/mL (≈ 2.16 µM)	1.56 µg/mL (≈ 1.08 µM)	> 50 µg/mL	0.78 µg/mL (≈ 0.538 µM)	3.12 µg/mL (≈ 2.16 µM)	0.39 µg/mL (≈ 0.269 µM)	> 50 µg/mL	0.195 µg/mL (≈ 0.135 µM)	–	almost failed to show any activity	6.25 µg/mL (≈ 4.31 µM)	3.12 µg/mL (≈ 2.16 µM)	inhibition of biofilm formation ([12]; 0.5xMIC): weak inhibition; inhibition of biofilm formation ([12]; 2xMIC and MIC concentration): potent inhibition; time until bacteria were eliminated [16]: ≤ 8 h; time kill effect ([16]; 24 hours at 35 °C): mildly bactericidal
O=C(O)c1ccc(-n2cc(/C=N/Nc3ccccc3F)c(-c3ccc4ccccc4c3)n2)cc1 [Compound 14]	≥ 1.56 µg/mL	12.5 µg/mL (≈ 27.7 µM)	12.5 µg/mL (≈ 27.7 µM)	12.5 µg/mL (≈ 27.7 µM)	25 µg/mL (≈ 55.5 µM)	12.5 µg/mL (≈ 27.7 µM)	3.12 µg/mL (≈ 6.94 µM)	1.56 µg/mL (≈ 3.46 µM)	25 µg/mL (≈ 55.5 µM)	6.25 µg/mL (≈ 13.9 µM)	–	–	–	–	MIC [3]: ≥ 6.25 µg/mL
O=C(O)c1ccc(-n2cc(/C=N/Nc3c(F)c(F)cc(F)c3F)c(-c3ccc4ccccc4c3)n2)cc1 [Compound 23]	≥ 0.78 µg/mL	> 50 µg/mL	> 50 µg/mL	3.12 µg/mL (≈ 6.19 µM)	> 50 µg/mL	> 50 µg/mL	1.56 µg/mL (≈ 3.09 µM)	1.56 µg/mL (≈ 3.09 µM)	> 50 µg/mL	3.12 µg/mL (≈ 6.19 µM)	selective toxicity for bacterial cells	–	12.5 µg/mL (≈ 24.8 µM)	1.56 µg/mL (≈ 3.09 µM)	–
O=C(O)c1ccc(-n2cc(/C=N/Nc3ccc(Cl)cc3)c(-c3ccc4ccccc4c3)n2)cc1 [Compound 16]	–	12.5 µg/mL (≈ 26.8 µM)	6.25 µg/mL (≈ 13.4 µM)	6.25 µg/mL (≈ 13.4 µM)	3.12 µg/mL (≈ 6.69 µM)	6.25 µg/mL (≈ 13.4 µM)	1.56 µg/mL (≈ 3.34 µM)	3.12 µg/mL (≈ 6.69 µM)	6.25 µg/mL (≈ 13.4 µM)	12.5 µg/mL (≈ 26.8 µM)	–	–	–	–	MBC ([6]; ATCC19606): 50 µg/mL (≈ 107 µM); MIC ([6]; ATCC19606): 3.12 µg/mL (≈ 6.69 µM); time kill effect (A. baumannii ATCC 19606; 24 hours at 35 °C): bacteriostatic effect; increase in log10 cfu/mL of the bacterial population (A. baumannii ATCC 19606; through 24 hours): ≤ 2 fold
O=C(O)c1ccc(-n2cc(/C=N/N(c3ccccc3)c3ccccc3)c(-c3ccc4ccccc4c3)n2)cc1 [Compound 8]	≥ 1.56 µg/mL	3.12 µg/mL (≈ 6.14 µM)	1.56 µg/mL (≈ 3.07 µM)	1.56 µg/mL (≈ 3.07 µM)	> 50 µg/mL	3.12 µg/mL (≈ 6.14 µM)	1.56 µg/mL (≈ 3.07 µM)	1.56 µg/mL (≈ 3.07 µM)	> 50 µg/mL	12.5 µg/mL (≈ 24.6 µM)	–	–	–	–	inhibition of biofilm formation [12, 17]: very effective
O=C(O)c1ccc(-n2cc(/C=N/Nc3ccc(C(F)(F)F)cc3)c(-c3ccc4ccccc4c3)n2)cc1 [Compound 25]	≥ 0.78 µg/mL	25 µg/mL (≈ 50 µM)	25 µg/mL (≈ 50 µM)	0.78 µg/mL (≈ 1.56 µM)	> 50 µg/mL	12.5 µg/mL (≈ 25 µM)	0.78 µg/mL (≈ 1.56 µM)	0.78 µg/mL (≈ 1.56 µM)	> 50 µg/mL	1.56 µg/mL (≈ 3.12 µM)	–	excellent ability to eliminate the preformed biofilms	25 µg/mL (≈ 50 µM)	0.78 µg/mL (≈ 1.56 µM)	inhibition of biofilm formation ([12]; 2xMIC): potent biofilm inhibition activity
O=C(O)c1ccc(-n2cc(/C=N/Nc3c(F)c(F)c(F)c(F)c3F)c(-c3ccc4ccccc4c3)n2)cc1 [Compound 24]	≥ 0.78 µg/mL	> 50 µg/mL	> 50 µg/mL	3.12 µg/mL (≈ 5.98 µM)	> 50 µg/mL	> 50 µg/mL	0.78 µg/mL (≈ 1.49 µM)	0.78 µg/mL (≈ 1.49 µM)	> 50 µg/mL	1.56 µg/mL (≈ 2.99 µM)	selective toxicity for bacterial cells	–	–	–	–
